According to ChEMBL document CHEMBL3994609, “Model-Based Discovery of Synthetic Agonists for the Zn2+-Sensing G-Protein-Coupled Receptor 39 (GPR39) Reveals Novel Biological Functions” (J Med Chem, 2017):
Active and inactive are the calls of the source. No cut-off for these calls is given here.

Assays:
[1] = target: T1, G-protein coupled receptor 39 (Homo sapiens, UniProt O43194); assay: Agonist activity at human GPR39 expressed in HEK293 cells co-expressing Galphaq assessed as myo-[2-3H]inositol phosphate accumulation in presence of 10 uM Zn2+ measured after 75 mins by scintillation proximity assay; type: functional, cell-based
T1 sequence (O43194 whole entry): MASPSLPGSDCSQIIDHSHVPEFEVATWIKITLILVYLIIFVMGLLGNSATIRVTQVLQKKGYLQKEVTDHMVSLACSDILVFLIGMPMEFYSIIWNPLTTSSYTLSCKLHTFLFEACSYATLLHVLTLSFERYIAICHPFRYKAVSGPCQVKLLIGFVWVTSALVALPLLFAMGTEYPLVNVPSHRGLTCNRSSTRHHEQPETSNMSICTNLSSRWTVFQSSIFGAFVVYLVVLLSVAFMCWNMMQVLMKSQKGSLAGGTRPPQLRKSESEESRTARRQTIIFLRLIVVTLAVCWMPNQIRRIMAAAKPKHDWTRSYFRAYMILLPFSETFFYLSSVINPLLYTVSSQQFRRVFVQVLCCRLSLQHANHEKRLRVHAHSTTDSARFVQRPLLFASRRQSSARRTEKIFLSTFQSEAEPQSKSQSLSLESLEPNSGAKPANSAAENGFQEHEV

[2] = target: Growth hormone secretagogue receptor type 1 (Homo sapiens) (UniProt Q92847); assay: Agonist activity at human ghrelin receptor ([…]) assessed as myo-[2-3H]inositol phosphate accumulation in presence of 10 uM Zn2+ measured after 75 mins by scintillation proximity assay; type: functional
Chain of Growth hormone secretagogue receptor type 1 (Homo sapiens) (Q92847 whole entry): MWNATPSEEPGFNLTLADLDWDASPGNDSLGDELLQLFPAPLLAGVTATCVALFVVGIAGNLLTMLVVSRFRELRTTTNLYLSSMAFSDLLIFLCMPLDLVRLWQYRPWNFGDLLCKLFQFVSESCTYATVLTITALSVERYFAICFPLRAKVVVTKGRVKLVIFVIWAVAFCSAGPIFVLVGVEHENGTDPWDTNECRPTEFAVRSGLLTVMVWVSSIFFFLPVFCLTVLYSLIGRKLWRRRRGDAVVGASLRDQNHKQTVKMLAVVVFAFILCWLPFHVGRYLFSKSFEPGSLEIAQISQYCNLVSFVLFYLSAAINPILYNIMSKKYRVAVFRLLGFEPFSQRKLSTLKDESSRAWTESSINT

[3] = tested on: Pancreatic islet; assay: Induction of glucose-stimulated insulin release in mouse pancreatic islets at 1 uM pretreated for 24 hrs followed by glucose addition measured after 30 mins; type: functional, cell-based
Method in brief: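 Islets isolated from GPR39-deficient mice and wild-type littermates on five independent days, 2 to 3 mice per day; insulin secretion measured with vehicle or 1 μM compound.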

[4] = target: T2, G-protein coupled receptor 39 (Mus musculus) (UniProt Q5U431); assay: Agonist activity at GPR39 in primary gastric mucosal cells isolated from C57BL/6 mouse assessed as inhibition of isoproterenol-induced ghrelin secretion at 1 uM in presence of 10 uM of Zn2+ and somatostatin receptor antagonist BIM-23627 measured after 4 hrs by ELISA
T2 sequence (whole entry): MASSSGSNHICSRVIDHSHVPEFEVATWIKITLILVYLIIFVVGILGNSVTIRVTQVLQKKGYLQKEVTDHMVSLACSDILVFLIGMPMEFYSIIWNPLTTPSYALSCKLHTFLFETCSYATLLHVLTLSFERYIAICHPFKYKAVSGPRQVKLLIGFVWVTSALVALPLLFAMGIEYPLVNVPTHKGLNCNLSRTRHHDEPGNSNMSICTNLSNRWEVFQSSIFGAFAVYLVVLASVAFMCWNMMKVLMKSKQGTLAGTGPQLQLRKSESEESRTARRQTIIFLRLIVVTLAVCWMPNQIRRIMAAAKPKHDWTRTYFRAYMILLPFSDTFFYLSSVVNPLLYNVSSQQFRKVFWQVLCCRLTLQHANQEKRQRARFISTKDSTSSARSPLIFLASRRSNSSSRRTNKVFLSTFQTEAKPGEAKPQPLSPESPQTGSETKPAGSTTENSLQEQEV
Method in brief: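 Primary gastric mucosal cell cultures from mice, incubated the day after preparation with ligands at 1 μM with 10 μM Zn2+ (with or without a somatostatin receptor antagonist) in triplicate for 4 h. Acyl-ghrelin in supernatant measured by ELISA, expressed as percent of medium-alone cells; n=5–7; unpaired t-test with Welch's correction versus vehicle.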

[5] = target: Growth hormone secretagogue receptor type 1 (Homo sapiens) (UniProt Q92847); assay: Agonist activity at human ghrelin receptor ([…]) assessed as myo-[2-3H]inositol phosphate accumulation measured after 75 mins by scintillation proximity assay; type: functional
[6] = target: Neuromedin-U receptor 2 (Homo sapiens) (UniProt Q9GZQ4); assay: Agonist activity at human NMU2 receptor assessed as myo-[2-3H]inositol phosphate accumulation measured after 75 mins by scintillation proximity assay; type: functional
Chain of Neuromedin-U receptor 2 (Homo sapiens) (Q9GZQ4 whole entry): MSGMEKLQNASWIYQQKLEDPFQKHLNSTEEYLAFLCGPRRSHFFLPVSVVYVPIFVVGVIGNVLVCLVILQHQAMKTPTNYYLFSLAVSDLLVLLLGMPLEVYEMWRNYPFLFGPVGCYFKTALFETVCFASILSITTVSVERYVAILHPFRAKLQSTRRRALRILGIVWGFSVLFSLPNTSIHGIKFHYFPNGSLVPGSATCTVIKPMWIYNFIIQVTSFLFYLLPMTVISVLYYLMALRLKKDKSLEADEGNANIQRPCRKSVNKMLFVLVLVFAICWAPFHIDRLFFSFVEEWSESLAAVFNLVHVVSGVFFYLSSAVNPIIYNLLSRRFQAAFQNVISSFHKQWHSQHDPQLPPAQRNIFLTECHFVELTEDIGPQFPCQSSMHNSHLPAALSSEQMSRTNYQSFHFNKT

[7] = target: C-C chemokine receptor type 5 (Macaca mulatta) (UniProt P61813); assay: Agonist activity at full length rhesus monkey CCR5 assessed as myo-[2-3H]inositol phosphate accumulation measured after 75 mins by scintillation proximity assay; type: functional
[8] = Increase in CGRP-induced somatostatin release in primary gastric mucosal cells isolated from GPR39 deficient C57BL/6 mouse at 1 uM in presence of 10 uM of Zn2+ measured after 4 hrs by radioimmunoassay relative to control; type: functional, Primary gastric mucosal cell; conditions: in the assay text read “C57BL/6 mouse” for “GPR39 deficient C57BL/6 mouse”
[9] = tested on: Plasma; assay: Drug uptake in mouse plasma at 30 to 60 mg/kg, po administered via gavage measured after 30 to 240 mins by LC-MS/MS analysis; type: ADME, organism-based; conditions: in vivo
Method in brief: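 Mice dosed orally at 30 mg/kg and 60 mg/kg; plasma compound concentration followed from 30 to 240 min.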

[10] = target: T3, C-C chemokine receptor type 1 (Homo sapiens) (UniProt P32246); assay: Agonist activity at full length human CCR1 assessed as myo-[2-3H]inositol phosphate accumulation in presence of 10 uM Zn2+ measured after 75 mins by scintillation proximity assay; type: functional
T3 sequence (whole entry): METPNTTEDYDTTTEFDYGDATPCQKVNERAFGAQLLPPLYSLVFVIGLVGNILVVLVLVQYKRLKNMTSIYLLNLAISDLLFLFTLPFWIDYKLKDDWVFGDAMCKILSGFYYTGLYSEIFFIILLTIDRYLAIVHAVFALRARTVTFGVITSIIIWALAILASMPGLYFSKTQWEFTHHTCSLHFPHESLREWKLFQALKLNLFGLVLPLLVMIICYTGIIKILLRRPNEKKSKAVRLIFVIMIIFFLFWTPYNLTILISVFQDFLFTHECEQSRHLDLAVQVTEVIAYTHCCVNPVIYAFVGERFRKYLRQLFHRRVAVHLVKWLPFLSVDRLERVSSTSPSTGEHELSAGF

EC50 [1]: 9 nM
Activity [2]: inactive
inhibition [4]: inactive
Activity [5]: inactive
Activity [6]: inactive
Activity [7]: inactive
Drug uptake [9]: Active
Activity [10]: inactive
Compound: Cc1nn(-c2ncnc3nc[nH]c23)c2c1C(c1ccc(F)cc1Cl)CC(=O)N2 (stereo not given)
Activity [3]: inactive
Activity [8]: 53%
